Data on one compound can be found in ChEMBL document CHEMBL4725242, “Discovery of GS-9688 (Selgantolimod) as a Potent and Selective Oral Toll-Like Receptor 8 Agonist for the Treatment of Chronic Hepatitis B” (J Med Chem, 2020).

Molecules are shown by their SMILES. pEC50: −log10 of the molar value.

Data set [1] in a line: Cmax in Sprague-Dawley rat at 5 mg/kg, po administered via gavage by HPLC-MS analysis. The class given is ADME, organism-based. Further details: route oral, dose 5 mg/kg. As to conditions: in vivo. A digest of the protocol:
(§1)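 Oral dosing in 2% ethanol/40% PEG 300/58% 0.01N HCl: Sprague Dawley rats 5 mg/kg, beagle dogs 0.5 mg/kg, cynomolgus monkeys 3 mg/kg.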

The nature of data set [2]: Cmax in cynomolgus monkey at 3 mg/kg, po administered via gavage by HPLC-MS analysis. The class given is ADME, organism-based, Macaca fascicularis. The arrangement: route oral, dose 3 mg/kg. The note with it: in vivo. The procedure, abridged:
as §1

Data set [3] is described as follows: AUC (infinity) in Beagle dog at 0.5 mg/kg, po administered via gavage by HPLC-MS analysis. It counts as ADME, organism-based, Canis lupus familiaris. The arrangement: route oral, time infinity, dose 0.5 mg/kg. The note with it: in vivo. The procedure, abridged:
as §1

The nature of data set [4]: Drug excretion in bile duct-cannulated Sprague-Dawley rat urine. As to conditions: in vivo. The class given is ADME.
A short description of data set [5]: Apparent permeability across apical to basolateral side in human Caco2 cells measured after 1 to 2 hrs by LC-MS/MS analysis. The note with it: Caco-2. (In general: Caco-2 monolayers are a common model of the intestinal barrier.)
Data set [6] concerns the target T1, Toll-like receptor 7 (Homo sapiens) (UniProt Q9NYK1).
T1 sequence (whole entry): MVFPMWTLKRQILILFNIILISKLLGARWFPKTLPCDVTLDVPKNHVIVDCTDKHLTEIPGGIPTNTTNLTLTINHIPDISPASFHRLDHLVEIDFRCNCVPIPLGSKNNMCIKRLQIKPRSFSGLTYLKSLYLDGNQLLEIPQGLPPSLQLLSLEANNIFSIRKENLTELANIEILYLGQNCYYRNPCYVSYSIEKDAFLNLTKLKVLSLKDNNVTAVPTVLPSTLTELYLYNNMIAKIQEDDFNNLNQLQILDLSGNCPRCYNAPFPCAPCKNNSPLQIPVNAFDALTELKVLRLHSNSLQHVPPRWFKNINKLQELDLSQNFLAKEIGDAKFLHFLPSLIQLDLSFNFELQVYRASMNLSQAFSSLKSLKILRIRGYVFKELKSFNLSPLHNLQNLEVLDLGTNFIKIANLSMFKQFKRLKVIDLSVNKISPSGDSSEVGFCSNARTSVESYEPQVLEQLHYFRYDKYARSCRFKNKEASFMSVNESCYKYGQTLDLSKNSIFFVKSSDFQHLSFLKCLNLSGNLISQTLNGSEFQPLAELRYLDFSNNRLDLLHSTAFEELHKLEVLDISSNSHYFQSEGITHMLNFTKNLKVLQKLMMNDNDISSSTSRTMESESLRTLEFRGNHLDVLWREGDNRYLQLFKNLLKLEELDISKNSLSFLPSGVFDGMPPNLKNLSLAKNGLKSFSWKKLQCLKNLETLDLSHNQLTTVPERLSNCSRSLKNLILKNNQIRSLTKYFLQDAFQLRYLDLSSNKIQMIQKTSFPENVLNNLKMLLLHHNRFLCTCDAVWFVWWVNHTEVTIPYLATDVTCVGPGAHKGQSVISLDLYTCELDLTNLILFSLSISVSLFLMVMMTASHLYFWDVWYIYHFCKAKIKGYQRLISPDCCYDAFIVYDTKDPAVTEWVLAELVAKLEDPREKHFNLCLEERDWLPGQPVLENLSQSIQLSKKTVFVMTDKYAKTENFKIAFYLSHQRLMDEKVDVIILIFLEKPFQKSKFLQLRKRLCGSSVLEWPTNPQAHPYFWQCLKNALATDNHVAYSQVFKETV
The data set can be described thus: Agonist activity at human TLR7 expressed in HEK293 cells assessed as increase in NF-kappaB activation incubated for 24 hrs by quanti-blue SEAP reporter gene assay. The class given is cell-based. As to conditions: filed as agonist. The procedure, abridged:
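HEK293 cells stably expressing individual human TLRs or other innate immune receptors, used as reporter gene assays. Minimum effective concentration defined as the level giving a 3-fold rise over background.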
On the technique in general: In a reporter assay the amount or activity of a reporter protein is the signal.

Data set [7] in a line: Drug absorption in Beagle dog at 0.5 mg/kg, po administered via gavage by HPLC-MS analysis. The class given is ADME, organism-based, Canis lupus familiaris. As to conditions: in vivo, read-out: Drug absorption. The procedure, abridged:
as §1

Data set [8] concerns the target T2, Toll-like receptor 8 (Homo sapiens) (UniProt Q9NR97).
T2 sequence (whole entry): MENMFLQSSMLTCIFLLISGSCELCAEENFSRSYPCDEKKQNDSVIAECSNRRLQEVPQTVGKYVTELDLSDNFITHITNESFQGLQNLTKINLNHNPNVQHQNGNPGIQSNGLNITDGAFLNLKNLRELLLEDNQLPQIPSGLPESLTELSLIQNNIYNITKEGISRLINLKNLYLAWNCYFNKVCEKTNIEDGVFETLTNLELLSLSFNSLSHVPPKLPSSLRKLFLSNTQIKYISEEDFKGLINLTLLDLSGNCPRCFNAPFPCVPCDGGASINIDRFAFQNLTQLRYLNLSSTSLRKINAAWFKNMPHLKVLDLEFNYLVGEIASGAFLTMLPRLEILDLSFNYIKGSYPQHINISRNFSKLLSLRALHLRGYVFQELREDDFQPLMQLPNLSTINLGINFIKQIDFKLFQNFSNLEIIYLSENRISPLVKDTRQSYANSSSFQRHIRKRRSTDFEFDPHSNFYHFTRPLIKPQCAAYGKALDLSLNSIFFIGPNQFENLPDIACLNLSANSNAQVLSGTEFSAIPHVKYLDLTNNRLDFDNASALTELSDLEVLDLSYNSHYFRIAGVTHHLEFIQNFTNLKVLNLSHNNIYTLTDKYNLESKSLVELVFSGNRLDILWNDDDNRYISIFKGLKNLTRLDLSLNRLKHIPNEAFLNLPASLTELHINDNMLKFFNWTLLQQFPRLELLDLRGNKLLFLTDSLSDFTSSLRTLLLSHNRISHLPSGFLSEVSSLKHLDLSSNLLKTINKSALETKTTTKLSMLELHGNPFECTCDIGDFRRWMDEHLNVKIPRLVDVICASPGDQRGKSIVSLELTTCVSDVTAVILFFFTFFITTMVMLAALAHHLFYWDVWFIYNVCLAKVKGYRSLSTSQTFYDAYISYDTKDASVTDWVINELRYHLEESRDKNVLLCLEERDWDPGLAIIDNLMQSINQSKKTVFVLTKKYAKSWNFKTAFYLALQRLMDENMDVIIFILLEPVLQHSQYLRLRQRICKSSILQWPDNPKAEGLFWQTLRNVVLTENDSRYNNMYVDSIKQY
Description: Agonist activity at human TLR8 expressed in HEK293 cells assessed as increase in NF-kappaB activation incubated for 24 hrs by quanti-blue SEAP reporter gene assay. The note with it: filed as agonist. The class given is cell-based. The procedure, abridged: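 HEK293 cells stably expressing human TLR8 reporter. Value taken as the minimum effective concentration (MEC), defined as the concentration giving a 3-fold increase in reporter signal above background.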

Data set [9] can be described thus: Volume of distribution at steady state in Beagle dog at 0.25 mg/kg, iv administered as 30 mins infusion by HPLC-MS analysis. It counts as ADME, organism-based, Canis lupus familiaris. The note with it: in vivo, read-out: Vdss. A digest of the protocol: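 30-min intravenous infusion: Sprague Dawley rats 1 mg/kg, beagle dogs 0.25 mg/kg, cynomolgus monkeys 0.1 mg/kg; n = 3 per species, reported as mean ± SD.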

Data set [10] deals with T3, Toll-like receptor 8 (Homo sapiens, UniProt Q9NR97).
T3 sequence (Q9NR97 whole entry): T2 sequence (whole entry)
The data set can be described thus: Agonist activity at TLR8 in human cryopreserved PBMC assessed as induction of IL-12p40 production measured after 24 hrs.

A word on the Cmax: it is the peak of the concentration-time curve. Usually AUC(0-inf) stands for total exposure, with the tail of the curve extrapolated. For orientation: Papp A→B means how fast a substance crosses the layer from the apical side. By pEC50 is commonly meant −log10 of the EC50, conventionally taken in molar units. As to `CCCC[C@](C)(CO)Nc1nc(N)nc2cc(F)cnc12` [SELGANTOLIMOD], the Cmax in data set [1] came to 517 nM; in [2], 1.2 nM. The compound further displayed a total exposure AUC(0-inf) in data set [3] of 0.0118 µM·h. In [4], the Drug excretion result is on record as “Active”. Besides, the Papp A→B in data set [5] is 7.9 ×10⁻⁶ cm/s. The MEC turned out to be 5.2 µM in data set [6] and 49 nM in data set [8]. Also, in [7], the Fa was found to be 28%. In addition, in data set [9], the Vd came to 1.01 L/kg. The pEC50 in data set [10] is 6.66.
